# Experimental data published in ChEMBL document CHEMBL1137780, “Isocombretastatins a versus combretastatins a: the forgotten isoCA-4 isomer as a highly promising cytotoxic and antitubulin agent” (J Med Chem, 2009).
# Active and inactive are the calls of the source. The rule behind the calls is not given here.
# Key:
# MDA-MB-231 = test: Cytotoxicity against human MDA-MB-231 cells after 72 hrs; format: functional, cell-based; conditions: MDA-MB-231, 72 h
# Summary of the method: (§1)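 Human K562 (chronic myelogenous leukemia) or MDA-MB231 (breast cancer) cells exposed to compound for 72 h; IC50 taken as concentration reducing cell growth by 50%, averaged over three experiments.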
# K562 [1] = test: Cytotoxicity against human K562 cells after 72 hrs; format: functional, cell-based; conditions: K562, 72 h; summary of the method: as §1
# [2] = Inhibition of tubulin polymerization assessed as blockade of microtubule assembly
# K562 [3] = test: Cell cycle arrest in human K562 cells assessed as increase in G2/M phase accumulation after 24 hrs; format: functional, cell-based
# Summary of the method: (§2)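 K562 leukemia cells cultured 24 h with increasing concentrations of test agent; DNA content measured by propidium iodide staining and flow cytometry to give cell-cycle phase distribution (G1, S, G2/M).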
# K562 [4] = test: Cell cycle arrest in human K562 cells assessed as decrease in G1 phase accumulation after 24 hrs; format: functional, cell-based; summary of the method: as §2
# [5] = Cytotoxicity against human H1299 cells after 72 hrs; format: functional, cell-based; conditions: NCI-H1299, 72 h
# Summary of the method: (§3)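 Human tumour cell lines (H1299 non-small-cell lung carcinoma, HCT116 colon carcinoma) were exposed to the test drug for 72 h. IC50 is the concentration that reduced cell growth by 50%, taken as the average of three experiments.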
# HCT-116 [6] = test: Cytotoxicity against human HCT116 cells after 72 hrs; format: functional, cell-based; conditions: HCT-116, 72 h; summary of the method: as §3
# K562 [7] = test: Cell cycle arrest in human K562 cells assessed as decrease in S phase accumulation after 24 hrs; format: functional, cell-based; summary of the method: as §2
# [8] = Cytotoxicity against human NCI60 cells; format: functional
# NCI-H460 [9] = test: Cytotoxicity against human H460 cells; format: functional, cell-based
# HCT-116 [10] = test: Ratio of IC50 of drug to IC50 for combretastatin CA-4 against human HCT116 cells; format: functional
# P388 = test: Cytotoxicity against mouse P388 cells; format: functional; conditions: read-out: ED50 (the source's name)
# Colon 26 = test: Ratio of IC50 of drug to IC50 for combretastatin CA-4 against mouse Colon 26 cells; format: functional
# NCI-H460 [11] = test: Ratio of IC50 of drug to IC50 for combretastatin CA-4 against human H460 cells; format: functional
compound,measurement,setting,value
C=C(c1ccc(OC)c(O)c1)c1cc(OC)c(OC)c(OC)c1,IC50,MDA-MB-231,0.004 µM
same,IC50,K562 [1],0.005 µM
same,IC50,[2]; read-out: IC50,2.2 µM
same,Activity,K562 [3],Dose-dependent effect
same,Activity,K562 [4],Active
same,IC50,[5],0.005 µM
same,IC50,HCT-116 [6],0.0025 µM
same,Activity,K562 [7],Active
COc1ccc(/C=C\c2cc(OC)c(OC)c(OC)c2)cc1O [COMBRETASTATIN A4],IC50,MDA-MB-231,0.003 µM
same,IC50,K562 [1],0.0036 µM
same,GI50,[8],0.0032 µM
same,IC50,[5],0.005 µM
same,IC50,HCT-116 [6],0.0023 µM
COc1ccc(C(=C(F)F)c2cc(OC)c(OC)c(OC)c2)cc1O,Activity,NCI-H460 [9],Active
same,IC50,[2]; read-out: IC50,2.5 µM
same,Ratio IC50,HCT-116 [10],2.6
COc1ccc(/C=C\c2cc(O)c(OC)c(OC)c2)cc1O,EC50,P388,0.026 µM
COc1cc2c(c(OC)c1OC)-c1ccc(OC)c(=O)cc1[C@@H](NC(C)=O)CC2 [COLCHICINE],IC50,MDA-MB-231,0.026 µM
same,IC50,K562 [1],0.029 µM
same,IC50,[2]; read-out: IC50,2.1 µM
same,IC50,[5],0.03 µM
same,IC50,HCT-116 [6],0.032 µM
COc1ccc(/C=C\c2cc(OC)c3c(c2)OCO3)cc1O [Combretastatin A-2],GI50,[8],0.0316 µM
COc1ccc(/C(=C/C#N)c2cc(OC)c(OC)c(OC)c2)cc1O (mixture of isomers),IC50,[2]; read-out: IC50,4.3 µM
same,Ratio IC50,HCT-116 [10],1.3
same,IC50,HCT-116 [6],0.003 µM
C=C(c1ccc(OC)c(O)c1)c1cc(O)c(OC)c(OC)c1,IC50,MDA-MB-231,0.008 µM
same,IC50,K562 [1],0.052 µM
same,IC50,[2]; read-out: IC50,5 µM
same,IC50,[5],0.025 µM
same,IC50,HCT-116 [6],0.034 µM
C=C(c1ccc(OC)c(OC)c1)c1cc(O)c(OC)c(OC)c1,IC50,MDA-MB-231,3 µM
same,IC50,K562 [1],3.1 µM
same,IC50,[2],Not Active
same,IC50,[5],5 µM
same,IC50,HCT-116 [6],2.8 µM
C=C(c1cc(OC)c(OC)c(OC)c1)c1ccc(OC)c(O)c1O,IC50,MDA-MB-231,0.82 µM
same,IC50,K562 [1],0.75 µM
same,IC50,[2]; read-out: IC50,2.1 µM
same,IC50,[5],2 µM
same,IC50,HCT-116 [6],0.85 µM
COc1ccc(/C=C\c2cc(OC)c(OC)c(OC)c2)c(O)c1O [COMBRETASTATIN A-1],GI50,[8],0.0162 µM
COc1ccc(/C=C(/C#N)c2cc(OC)c(OC)c(OC)c2)cc1O,Ratio IC50,Colon 26,1.3
COc1ccc(/C(F)=C(/F)c2cc(OC)c(OC)c(OC)c2)cc1O,Activity,NCI-H460 [9],Active
same,Ratio IC50,NCI-H460 [11],1.6
C=C(c1ccc(OC)c(O)c1)c1cc(OC)c2c(c1)OCO2,IC50,MDA-MB-231,0.048 µM
same,IC50,K562 [1],0.038 µM
same,IC50,[2]; read-out: IC50,3.4 µM
same,IC50,[5],0.032 µM
same,IC50,HCT-116 [6],0.038 µM
COc1ccc(/C=C\c2cc(O)c(OC)c(OC)c2)cc1OC,EC50,P388,0.9 µM
COc1ccc(C(=O)c2cc(OC)c(OC)c(OC)c2)cc1O [PHENSTATIN],IC50,MDA-MB-231,0.028 µM
same,IC50,K562 [1],0.041 µM
same,IC50,[2]; read-out: IC50,2 µM
same,IC50,[5],0.021 µM
same,IC50,HCT-116 [6],0.033 µM
